Series [1] deals with HCT-116. The series is described as follows: MTT cytotoxicity assay, HCT-116. Type of series: cell-based, human. The following applies: for Cytotoxicity grade HCT-116: grade in words in text; for SI (HCT-116): selectivity index WI-38 vs HCT-116. The gist of the method: (§1)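 MTT viability assay on human HCT-116 and MCF-7 lines. Each test compound was run at 100, 50, 25, 12.5, 6.25, 3.125 and 1.56 μM, with IC50 determined per cell line.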

Series [2] has as its system MCF-7. Put plainly: MTT cytotoxicity assay, MCF-7. Type of series: cell-based, human. The following applies: for Cytotoxicity grade MCF-7: grade in words in text; for SI (MCF-7): selectivity index WI-38 vs MCF-7. The gist of the method:
as §1
A general note: Tetrazolium assays rely on reduction of a dye to a coloured formazan, in cell work by metabolically active cells.

The subject of another series is BAX. Put plainly: BAX level. Type of series: cell-based. The following applies: control = 1.
For a further series, the system named is BCL2. Put plainly: BCL2 level. The following applies: control = 1. Type of series: cell-based.
Another series has as its system WI-38. The series is described as follows: MTT cytotoxicity on normal lung fibroblast. Type of series: cell-based, human. The following applies: read-out: Cytotoxicity on WI-38 IC50; normal cell line, MTT assay.
For series [3], the system named is HCT-116. The following applies: read-out: Cytotoxic activity IC50 HCT-116, cited from earlier work.
Series [4] deals with MCF-7. The following applies: read-out: Cytotoxic activity IC50 MCF-7, cited from earlier work.
Series [5] in a line: MTT cytotoxicity on normal lung fibroblast. Type of series: cell-based, human. The following applies: human, WI-38 normal lung fibroblast cells.
The subject of another series is caspase-3. The series is described as follows: Active caspase-3 level. Type of series: cell-based, human.
In a further series the test system is p53. The series is described as follows: Active p53 level. Type of series: cell-based, human.
For a further series, the target named is VEGFR-2 (Homo sapiens, UniProt P35968). The series is described as follows: VEGFR-2. The following applies: VEGFR-2 inhibitory activity IC50. Type of series: biochemical.
Setting [6] is: Homo sapiens, HCT-116, read-out: Cytotoxic activity IC50 HCT-116.
[7] abbreviates: Homo sapiens, MCF7, read-out: Cytotoxic activity IC50 MCF-7.
The mark [8] stands for this setting: read-out: Cytotoxic activity IC50 HCT-116, MTT assay.
Setting [9] is: read-out: Cytotoxic activity IC50 MCF-7, MTT assay.
Where [10] appears, read: sorafenib reference value ref 36.
[11] abbreviates: sunitinib reference value ref 34,35.

Here are results for 13 compounds from article PMC10616755 (RSC Advances, 2023).

Like-named read-outs stand apart in the source and are kept apart here.

By IC50 is commonly meant the point on the concentration scale where inhibition reaches its midpoint.

VEGFR-2, sequence (P35968 20-1356): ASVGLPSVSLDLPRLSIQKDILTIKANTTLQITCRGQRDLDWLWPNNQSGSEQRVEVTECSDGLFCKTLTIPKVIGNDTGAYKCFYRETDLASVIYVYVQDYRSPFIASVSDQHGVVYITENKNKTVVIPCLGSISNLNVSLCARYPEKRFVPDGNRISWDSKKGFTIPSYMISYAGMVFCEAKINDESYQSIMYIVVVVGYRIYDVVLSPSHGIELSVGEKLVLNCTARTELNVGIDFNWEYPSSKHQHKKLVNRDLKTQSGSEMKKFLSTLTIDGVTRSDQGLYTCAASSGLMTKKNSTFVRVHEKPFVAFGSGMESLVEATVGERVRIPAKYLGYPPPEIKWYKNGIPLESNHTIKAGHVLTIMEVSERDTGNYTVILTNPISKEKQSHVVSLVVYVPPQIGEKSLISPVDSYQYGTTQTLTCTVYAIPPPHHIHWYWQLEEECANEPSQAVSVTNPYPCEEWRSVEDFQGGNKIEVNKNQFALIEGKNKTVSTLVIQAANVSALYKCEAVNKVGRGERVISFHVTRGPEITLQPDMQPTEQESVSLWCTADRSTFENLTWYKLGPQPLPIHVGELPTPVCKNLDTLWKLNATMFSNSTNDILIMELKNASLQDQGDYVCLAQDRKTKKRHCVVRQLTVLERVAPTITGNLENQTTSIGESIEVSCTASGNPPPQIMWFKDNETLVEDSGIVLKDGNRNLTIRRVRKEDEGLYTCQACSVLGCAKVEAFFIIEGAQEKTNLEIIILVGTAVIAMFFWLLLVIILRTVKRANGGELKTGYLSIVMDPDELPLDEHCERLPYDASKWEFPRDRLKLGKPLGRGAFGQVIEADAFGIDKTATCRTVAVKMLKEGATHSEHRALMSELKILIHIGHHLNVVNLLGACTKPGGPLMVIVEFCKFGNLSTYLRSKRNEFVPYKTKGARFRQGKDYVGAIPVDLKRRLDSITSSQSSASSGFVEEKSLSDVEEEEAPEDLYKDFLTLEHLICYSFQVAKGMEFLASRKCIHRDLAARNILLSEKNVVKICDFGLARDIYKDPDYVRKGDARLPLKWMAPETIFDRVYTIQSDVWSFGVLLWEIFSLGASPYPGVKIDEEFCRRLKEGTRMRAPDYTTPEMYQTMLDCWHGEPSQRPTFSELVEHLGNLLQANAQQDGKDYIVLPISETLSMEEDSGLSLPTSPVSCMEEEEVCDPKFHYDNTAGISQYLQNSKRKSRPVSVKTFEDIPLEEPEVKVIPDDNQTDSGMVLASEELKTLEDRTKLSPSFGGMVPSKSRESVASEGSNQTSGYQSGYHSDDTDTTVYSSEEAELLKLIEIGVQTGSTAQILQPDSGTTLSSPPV

For the compound `O=C(CCc1nc2cc(Cl)ccc2[nH]c1=O)Nc1ccc(C(=O)O)cc1` [Compound 16, 4-(3-(6-Chloro-1,2-dihydro-2-oxoquinoxalin-3-yl)propanamido)benzoic acid], the IC50 with HCT-116 [1] (setting [6]) turned out to be 75.1 ± 3.6 µM; in the series on MCF-7 [2] (setting [7]), 67.2 ± 3.5 µM. Besides, in the series on HCT-116 [1], the “Cytotoxicity grade HCT-116” value is “weak (51–100 (weak))”. The “Cytotoxicity grade MCF-7” value in the series on MCF-7 [2] is on record as “weak (51–100 (weak))”.

For the compound `CN[C@@H]1C[C@H]2O[C@@](C)([C@@H]1OC)n1c3ccccc3c3c4c(c5c6ccccc6n2c5c31)C(=O)NC4` [Staurosporine], the values for the BAX fold change with BAX and in the series on BAX (listed as staurosporine) were 7.5517 fold change and 7.55 fold change, respectively. The BCL2 fold change in the series with BCL2 was found to be 0.3248 fold change; in the series on BCL2 (listed as staurosporine) it was 0.33 fold change.

On to “4-(3-(6-Chloro-1,2-dihydro-2-oxoquinoxalin-3-yl)propaneamido)-4-oxobutanoic acid [Compound 20]”, for which the IC50 amounted to 26.4 ± 3.8 µM in the series with HCT-116 [1] (setting [8]), 10.2 ± 3.3 µM in the series on MCF-7 [2] (setting [9]) and 93 ± 2.2 µM with WI-38. In addition, the “SI (HCT-116)” value with HCT-116 [1] is 3.52. The “SI (MCF-7)” value in the series with MCF-7 [2] was found to be 9.15.

For `Cc1cccc(NC(=O)CCc2nc3cc(Cl)ccc3[nH]c2=O)c1` [Compound 12, 3-(6-Chloro-1,2-dihydro-2-oxoquinoxalin-3-yl)-N-m-tolylpropanamide], the values for the IC50 in the series on HCT-116 [1] (setting [6]) and in the series with MCF-7 [2] (setting [7]) were 28.4 ± 2.2 µM and 24.6 ± 1.9 µM, respectively.

Turning to `CNC(=O)c1cc(Oc2ccc(NC(=O)Nc3ccc(Cl)c(C(F)(F)F)c3)cc2)ccn1` [Sorafenib], the IC50 is 18.6 ± 1.9 µM in the series on HCT-116 [3] (setting [10]) and 16 ± 3.6 µM with MCF-7 [4] (setting [10]).

For the compound `Cc1ccccc1NC(=O)CCc1nc2cc(Cl)ccc2[nH]c1=O` [Compound 13, 3-(6-Chloro-1,2-dihydro-2-oxoquinoxalin-3-yl)-N-o-tolylpropanamide], the IC50 with HCT-116 [1] (setting [6]) is 22.2 ± 1.9 µM; in the series on MCF-7 [2] (setting [7]), 18.9 ± 1.4 µM.

For `COc1cccc2c1C(=O)c1c(O)c3c(c(O)c1C2=O)C[C@@](O)(C(=O)CO)C[C@@H]3O[C@H]1C[C@H](N)[C@H](O)[C@H](C)O1` [DOX, Doxorubicin, reference compound], the IC50 is 9.27 ± 0.3 µM in the series on HCT-116 [1] (setting [6]), 7.43 ± 0.2 µM in the series with MCF-7 [2] (setting [7]) and 6.72 ± 0.5 µM in [5]. Besides, the “SI (HCT-116)” value with HCT-116 [1] turned out to be 0.72. Moreover, the “SI (MCF-7)” value in the series on MCF-7 [2] is reported as 0.9.

For “2,4-Dichloro-N′-(3-(6-chloro-3-oxo-3,4-dihydroquinoxalin-2-yl)-propanoyl) benzohydrazide [Compound 19]”, in the series with HCT-116 [1], the “Cytotoxicity grade HCT-116” value was “very strong (1–10 (very strong))” and the “SI (HCT-116)” value was found to be 11.58. Also, the IC50 in the series on HCT-116 [1] (setting [8]) turned out to be 6.18 ± 2.1 µM. In the series with MCF-7 [2], the “Cytotoxicity grade MCF-7” value was “very strong (1–10 (very strong))” and the “SI (MCF-7)” value was found to be 14.01. Besides, in the series with MCF-7 [2] (setting [9]), the IC50 worked out at 5.11 ± 0.8 µM. The IC50 in the series on WI-38 turned out to be 71.6 ± 2.8 µM.

Consider “2-(2-(3-(6-Chloro-3-oxo-3,4-dihydroquinoxalin-2-yl)propanoyl)hydrazine-1-carbonyl) benzoic acid [Compound 21]”, for which the IC50 with HCT-116 [1] (setting [8]) is 48.2 ± 2.7 µM; in the series on MCF-7 [2] (setting [9]), 41.5 ± 2.5 µM.

Consider `CCN(CC)CCNC(=O)c1c(C)[nH]c(/C=C2\C(=O)Nc3ccc(F)cc32)c1C` [Sunitinib], for which, in the series on caspase-3 (MCF-7 cells, control 47.88 ± 13.15), the “Caspase 3” value was 384.53 ± 8.40 pg/mL. In addition, in the series with caspase-3 (vs control), the “Caspase 3 Fld” value is 8.031 fold. Besides, in the series on p53 (MCF-7 cells, control 22.19 ± 8.39), the p53 amounted to 278.34 ± 5.27 pg/mL. In addition, the “p53 Fld” value with p53 (vs control) is reported as 12.543 fold. Also, the IC50 in the series with HCT-116 [3] (setting [11]) is 3.42 ± 0.5 µM; in the series with MCF-7 [4] (setting [11]) it was 4.77 ± 0.2 µM.

On to `O=C(CCc1nc2cc(Cl)ccc2[nH]c1=O)Nc1ccccc1` [Compound 5, 3-(6-Chloro-1,2-dihydro-2-oxoquinoxalin-3-yl)-N-phenylpropanamide], for which the IC50 in the series with HCT-116 [1] (setting [6]) was found to be 45.5 ± 2.7 µM; in the series with MCF-7 [2] (setting [7]), 39 ± 2.4 µM. In the series with HCT-116 [1], the “Cytotoxicity grade HCT-116” value was “moderate (21–50 (moderate))”. Moreover, the “Cytotoxicity grade MCF-7” value with MCF-7 [2] is recorded as “moderate (21–50 (moderate))”.

`O=C(CCc1nc2cc(Cl)ccc2[nH]c1=O)Nc1ccccc1O` [Compound 9, 3-(6-Chloro-1,2-dihydro-2-oxoquinoxalin-3-yl)-N-(2-hydroxyphenyl)propanamide]: the IC50 is 7.19 ± 0.7 µM with HCT-116 [1] (setting [6]), 6.92 ± 0.5 µM in the series with MCF-7 [2] (setting [7]), 86.1 ± 4.1 µM in series [5] and 0.131 µM on VEGFR-2. Further, the “SI (HCT-116)” value with HCT-116 [1] came out at 11.98. The “SI (MCF-7)” value in the series with MCF-7 [2] is 12.44.

For `Cc1ccc(NC(=O)CCc2nc3cc(Cl)ccc3[nH]c2=O)cc1` [Compound 11, 3-(6-Chloro-1,2-dihydro-2-oxoquinoxalin-3-yl)-N-p-tolylpropanamide], the IC50 with HCT-116 [1] (setting [6]) was found to be 61.4 ± 3.4 µM; with MCF-7 [2] (setting [7]), 54 ± 3.1 µM.
